Data: ChEMBL document CHEMBL1140194, “Convenient access to 1,3,4-trisubstituted pyrazoles carrying 5-nitrothiophene moiety via 1,3-dipolar cycloaddition of sydnones with acetylenic ketones and their antimicrobial evaluation” (2008)
Converted amounts (≈) assume the structure as drawn.

Assays:
Format in all cases: functional
Candida albicans = experiment: Antimicrobial activity against Candida albicans NCIM 3100 after 16 to 18 hrs by serial dilution method
Procedure, shortened: (§1)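 Compounds were dissolved in dimethylformamide as stock. An 18-h broth culture was inoculated by loop into nutrient broth and grown 4 h at 37 °C. Stock was serially diluted by 0.5 mL transfers across tubes 1–10, with tube 11 as growth control. About 0.5 mL diluted culture was added per tube, then incubated at 37 °C for 16–18 h. Reference drugs: nitrofurazone for bacteria, fluconazole for Candida.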

Bacillus subtilis = experiment: Antimicrobial activity against Bacillus subtilis after 16 to 18 hrs by serial dilution method; procedure, shortened: as §1
Escherichia coli = experiment: Antimicrobial activity against sEscherichia coli ATCC 25922 after 16 to 18 hrs by serial dilution method; procedure, shortened: as §1
Staphylococcus aureus = experiment: Antimicrobial activity against Staphylococcus aureus ATCC 25923 after 16 to 18 hrs by serial dilution method; procedure, shortened: as §1
Pseudomonas aeruginosa = experiment: Antimicrobial activity against sPseudomonas aeruginosa ATCC 27853 after 16 to 18 hrs by serial dilution method; procedure, shortened: as §1

Cc1ccc(-n2cc(C(=O)c3ccccc3)c(-c3ccc([N+](=O)[O-])s3)n2)cc1
MIC (Candida albicans): 0.25 µg/mL (≈ 0.642 µM)
MIC (Bacillus subtilis): 0.25 µg/mL (≈ 0.642 µM)
MIC (Escherichia coli): 0.25 µg/mL (≈ 0.642 µM)
MIC (Staphylococcus aureus): 0.25 µg/mL (≈ 0.642 µM)
MIC (Pseudomonas aeruginosa): 0.25 µg/mL (≈ 0.642 µM)

COc1ccc(C(=O)c2cn(-c3ccccc3)nc2-c2ccc([N+](=O)[O-])s2)cc1
MIC (Candida albicans): 0.25 µg/mL (≈ 0.617 µM)
MIC (Bacillus subtilis): 0.25 µg/mL (≈ 0.617 µM)
MIC (Escherichia coli): 0.25 µg/mL (≈ 0.617 µM)
MIC (Staphylococcus aureus): 0.25 µg/mL (≈ 0.617 µM)
MIC (Pseudomonas aeruginosa): 0.25 µg/mL (≈ 0.617 µM)

Cc1ccc(C(=O)c2cn(-c3ccccc3)nc2-c2ccc([N+](=O)[O-])s2)cc1
MIC (Candida albicans): 0.25 µg/mL (≈ 0.642 µM)
MIC (Bacillus subtilis): 0.25 µg/mL (≈ 0.642 µM)
MIC (Escherichia coli): 0.25 µg/mL (≈ 0.642 µM)
MIC (Staphylococcus aureus): 0.25 µg/mL (≈ 0.642 µM)
MIC (Pseudomonas aeruginosa): 0.25 µg/mL (≈ 0.642 µM)

Cc1ccc(-n2cc(C(=O)c3ccc(Cl)cc3)c(-c3ccc([N+](=O)[O-])s3)n2)cc1
MIC (Candida albicans): 0.125 µg/mL (≈ 0.295 µM)
MIC (Bacillus subtilis): 0.125 µg/mL (≈ 0.295 µM)
MIC (Escherichia coli): 0.125 µg/mL (≈ 0.295 µM)
MIC (Staphylococcus aureus): 0.125 µg/mL (≈ 0.295 µM)
MIC (Pseudomonas aeruginosa): 0.125 µg/mL (≈ 0.295 µM)

COc1ccc(-n2cc(C(=O)c3ccc(C)cc3)c(-c3ccc([N+](=O)[O-])s3)n2)cc1
MIC (Candida albicans): 0.25 µg/mL (≈ 0.596 µM)
MIC (Bacillus subtilis): 0.25 µg/mL (≈ 0.596 µM)
MIC (Escherichia coli): 0.25 µg/mL (≈ 0.596 µM)
MIC (Staphylococcus aureus): 0.25 µg/mL (≈ 0.596 µM)
MIC (Pseudomonas aeruginosa): 0.25 µg/mL (≈ 0.596 µM)

O=C(c1ccc(Cl)cc1)c1cn(-c2ccccc2)nc1-c1ccc([N+](=O)[O-])s1
MIC (Candida albicans): 0.125 µg/mL (≈ 0.305 µM)
MIC (Bacillus subtilis): 0.125 µg/mL (≈ 0.305 µM)
MIC (Escherichia coli): 0.125 µg/mL (≈ 0.305 µM)
MIC (Staphylococcus aureus): 0.125 µg/mL (≈ 0.305 µM)
MIC (Pseudomonas aeruginosa): 0.125 µg/mL (≈ 0.305 µM)

COc1ccc(-n2cc(C(=O)c3ccccc3)c(-c3ccc([N+](=O)[O-])s3)n2)cc1
MIC (Candida albicans): 0.25 µg/mL (≈ 0.617 µM)
MIC (Bacillus subtilis): 0.25 µg/mL (≈ 0.617 µM)
MIC (Escherichia coli): 0.25 µg/mL (≈ 0.617 µM)
MIC (Staphylococcus aureus): 0.25 µg/mL (≈ 0.617 µM)
MIC (Pseudomonas aeruginosa): 0.25 µg/mL (≈ 0.617 µM)

OC(Cn1cncn1)(Cn1cncn1)c1ccc(F)cc1F [FLUCONAZOLE]
MIC (Candida albicans): 0.25 µg/mL (≈ 0.816 µM)

NC(=O)N/N=C/c1ccc([N+](=O)[O-])o1 [NITROFURAZONE]
MIC (Bacillus subtilis): 0.25 µg/mL (≈ 1.26 µM)
MIC (Escherichia coli): 0.25 µg/mL (≈ 1.26 µM)
MIC (Staphylococcus aureus): 0.25 µg/mL (≈ 1.26 µM)
MIC (Pseudomonas aeruginosa): 0.25 µg/mL (≈ 1.26 µM)

O=C(c1ccccc1)c1cn(-c2ccccc2)nc1-c1ccc([N+](=O)[O-])s1
MIC (Candida albicans): 0.25 µg/mL (≈ 0.666 µM)
MIC (Bacillus subtilis): 0.25 µg/mL (≈ 0.666 µM)
MIC (Escherichia coli): 0.25 µg/mL (≈ 0.666 µM)
MIC (Staphylococcus aureus): 0.25 µg/mL (≈ 0.666 µM)
MIC (Pseudomonas aeruginosa): 0.25 µg/mL (≈ 0.666 µM)

Cc1ccc(C(=O)c2cn(-c3ccc(C)cc3)nc2-c2ccc([N+](=O)[O-])s2)cc1
MIC (Candida albicans): 0.125 µg/mL (≈ 0.31 µM)
MIC (Bacillus subtilis): 0.125 µg/mL (≈ 0.31 µM)
MIC (Escherichia coli): 0.125 µg/mL (≈ 0.31 µM)
MIC (Staphylococcus aureus): 0.125 µg/mL (≈ 0.31 µM)
MIC (Pseudomonas aeruginosa): 0.125 µg/mL (≈ 0.31 µM)

COc1ccc(-n2cc(C(=O)c3ccc(Cl)cc3)c(-c3ccc([N+](=O)[O-])s3)n2)cc1
MIC (Candida albicans): 0.125 µg/mL (≈ 0.284 µM)
MIC (Bacillus subtilis): 0.25 µg/mL (≈ 0.568 µM)
MIC (Escherichia coli): 0.25 µg/mL (≈ 0.568 µM)
MIC (Staphylococcus aureus): 0.25 µg/mL (≈ 0.568 µM)
MIC (Pseudomonas aeruginosa): 0.25 µg/mL (≈ 0.568 µM)
